Series [1] in a line: Half life in rat liver microsomes. It is filed as ADME, Microsome. Summed up: (§1)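 Liver microsome half-life (min) measured in human, mouse, rat, dog and cyno liver microsomes.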
The subject of series [2] is Mus musculus. Description: Protection against imiquimod-induced C57BL/6 mouse model of psoriasis assessed as inhibition of skin thickening at 5 mg/kg, po BID for 7 days and measured every day for 8 days relative to control. It is filed as functional. The settings on record: C57BL/6, po, 168 h, time 7 day.
Series [3] relates to Mus musculus. Briefly: Protection against recombinant human IL23-induced acanthosis C57BL/6 mouse model assessed as reduction in IL-17F mRNA levels at 6 mg/kg, po BID BID for 10 days by qRT-PCR analysis relative to control. It is filed as functional. Further details: scale not given: the % may be the effect or the level left. Conditions: time 10 day. Summed up:
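In the IL-23 ear-injection model in C57BL/6 mice with BID oral dosing, ear tissue was collected from all animals at study end on day 10. IL-17A and IL-17F mRNA expression was quantified by qPCR and compared with the placebo arm.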

The target in series [4] is T1, Oxysterols receptor LXR-beta (Homo sapiens, UniProt P55055).
T1 sequence (P55055 whole entry): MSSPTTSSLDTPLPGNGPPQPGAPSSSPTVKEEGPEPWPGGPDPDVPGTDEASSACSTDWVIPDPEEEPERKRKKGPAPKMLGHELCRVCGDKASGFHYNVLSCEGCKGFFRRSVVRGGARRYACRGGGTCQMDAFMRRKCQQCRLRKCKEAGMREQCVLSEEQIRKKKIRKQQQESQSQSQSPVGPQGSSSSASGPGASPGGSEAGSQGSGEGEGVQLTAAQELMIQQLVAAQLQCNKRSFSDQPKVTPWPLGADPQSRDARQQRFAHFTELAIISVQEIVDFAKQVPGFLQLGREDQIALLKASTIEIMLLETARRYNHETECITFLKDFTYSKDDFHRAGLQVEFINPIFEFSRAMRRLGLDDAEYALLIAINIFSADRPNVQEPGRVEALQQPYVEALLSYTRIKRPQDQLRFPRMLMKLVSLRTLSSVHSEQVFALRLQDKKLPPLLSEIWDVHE
Briefly: Inverse agonist activity at LXRbeta (unknown origin).

The subject of series [5] is Mus musculus. Description: Protection against recombinant human IL23-induced acanthosis C57BL/6 mouse model assessed as inhibition of ear thickening at 15 mg/kg, po BID for 10 days and measured every other day relative to control. Conditions: C57BL/6, po, 240 h, time 10 day. It is filed as functional. In a few lines: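 IL-23 ear-injection acanthosis model in C57BL/6 mice with BID oral dosing. Ear thickness % change was recorded every other day, before each next injection, from a day 0 baseline. Inhibition of ear thickening was calculated against the placebo arm from the area under the curve over the study duration.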

Series [6] in a line: AUC (0 to 24 hrs) in rat at 4 mg/kg, po. It is filed as ADME, organism-based. Further details: time < 24 hr, route oral, dose 4 mg/kg. Conditions: in vivo.
The subject of series [7] is Mus musculus. Description: Protection against imiquimod-induced C57BL/6 mouse model of psoriasis assessed as reduction in IL-17A mRNA levels at 5 mg/kg, po BID for 7 days by RT-PCR analysis relative to control. It is filed as functional. The settings on record: time 7 day. Also noted: scale not given: the % may be the effect or the level left.
Series [8] concerns Mus musculus. Description: Protection against imiquimod-induced C57BL/6 mouse model of psoriasis assessed as reduction in IL-17F mRNA levels at 20 mg/kg, po BID for 7 days by RT-PCR analysis relative to control. It is filed as functional. Also noted: scale not given: the % may be the effect or the level left. Conditions: time 7 day.
Series [9] concerns Mus musculus. Briefly: Protection against imiquimod-induced C57BL/6 mouse model of psoriasis assessed as reduction in IL-17A mRNA levels at 20 mg/kg, po BID for 7 days by RT-PCR analysis relative to control. It is filed as functional. Also noted: scale not given: the % may be the effect or the level left. The settings on record: time 7 day.
Series [10] in a line: Oral bioavailability in cynomolgus monkey at 2 mg/kg. It is filed as ADME, organism-based, Macaca fascicularis. The settings on record: in vivo. Summed up: (§2)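 Single-dose PK, IV and PO. Doses: mouse and rat 2 mg/kg IV / 4 mg/kg PO; dog and cyno 1 mg/kg IV, with 1 or 2 mg/kg PO.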
The next series has as its target Cytochrome P450 3A4 (Homo sapiens, UniProt P08684). Briefly: Inhibition of CYP3A4 (unknown origin). It is filed as ADME.
A short description of series [11]: Clearance in rat at 2 mg/kg, iv. It is filed as ADME, organism-based. The settings on record: in vivo. Summed up: as §2
The nature of series [12]: Oral bioavailability in rat at 4 mg/kg. It is filed as ADME, organism-based. The settings on record: in vivo. Summed up: as §2
Series [13] is described as follows: AUC (0 to 24 hrs) in dog at 2 mg/kg, po. It is filed as ADME, organism-based, Canis lupus familiaris. Further details: time < 24 hr, route oral, dose 2 mg/kg. The settings on record: in vivo.
Series [14] can be described thus: Volume of distribution at steady state in rat at 2 mg/kg, iv. The settings on record: in vivo, read-out: Vdss. It is filed as ADME, organism-based. Summed up: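 Single intravenous dose: mouse and rat 2 mg/kg, dog and cynomolgus 1 mg/kg. Steady-state volume of distribution was derived from the IV arm. Values are means from three or more animals.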
The nature of series [15]: Half life in cynomolgus monkey liver microsomes. It is filed as ADME, Macaca fascicularis, Microsome. Summed up:
as §1
A general note: Liver microsomes are a subcellular fraction often used to study metabolism.

The target in series [16] is T2, Nuclear receptor subfamily 1 group I member 2 (Homo sapiens, UniProt O75469).
T2 sequence (O75469 whole entry): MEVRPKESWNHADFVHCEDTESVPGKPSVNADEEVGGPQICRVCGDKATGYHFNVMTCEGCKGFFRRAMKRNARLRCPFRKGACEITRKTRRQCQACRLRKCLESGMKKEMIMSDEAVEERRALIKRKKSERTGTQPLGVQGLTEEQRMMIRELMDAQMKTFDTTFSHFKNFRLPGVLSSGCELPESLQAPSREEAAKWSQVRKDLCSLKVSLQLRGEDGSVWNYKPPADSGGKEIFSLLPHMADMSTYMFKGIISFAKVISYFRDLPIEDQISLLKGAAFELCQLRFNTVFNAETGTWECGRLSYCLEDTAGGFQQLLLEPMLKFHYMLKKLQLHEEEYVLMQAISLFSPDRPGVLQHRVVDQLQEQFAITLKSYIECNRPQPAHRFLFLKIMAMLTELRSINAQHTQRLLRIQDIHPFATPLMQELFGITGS
Briefly: Inverse agonist activity at PXR (unknown origin).

A short description of series [17]: Clearance in mouse at 2 mg/kg, iv. It is filed as ADME, organism-based. Conditions: in vivo. Summed up:
as §2

In the next series the target is T3, Cytochrome P450 2C8 (Homo sapiens, UniProt P10632).
T3 sequence (P10632 whole entry): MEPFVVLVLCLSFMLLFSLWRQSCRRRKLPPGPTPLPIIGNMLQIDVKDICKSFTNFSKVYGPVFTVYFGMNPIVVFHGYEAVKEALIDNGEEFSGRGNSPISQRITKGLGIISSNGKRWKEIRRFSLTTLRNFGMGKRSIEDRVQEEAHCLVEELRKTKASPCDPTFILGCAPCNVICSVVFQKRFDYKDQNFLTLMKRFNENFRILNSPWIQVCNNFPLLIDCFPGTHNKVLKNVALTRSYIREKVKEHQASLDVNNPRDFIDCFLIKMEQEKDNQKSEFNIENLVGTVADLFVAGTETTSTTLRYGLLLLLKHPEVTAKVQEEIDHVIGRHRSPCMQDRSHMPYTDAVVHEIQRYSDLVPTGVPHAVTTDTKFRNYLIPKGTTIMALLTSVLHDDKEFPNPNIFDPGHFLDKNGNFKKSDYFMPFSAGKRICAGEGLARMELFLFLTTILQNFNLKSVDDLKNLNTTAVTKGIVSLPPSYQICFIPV
Briefly: Inhibition of CYP2C8 (unknown origin). It is filed as ADME.

Series [18] can be described thus: Oral bioavailability in dog at 2 mg/kg. It is filed as ADME, organism-based, Canis lupus familiaris. Conditions: in vivo. In a few lines: as §2
Series [19] in a line: Half life in mouse liver microsomes. It is filed as ADME, Microsome. Summed up:
as §1

Series [20] has as its system Mus musculus. Description: Protection against imiquimod-induced C57BL/6 mouse model of psoriasis assessed as inhibition of skin thickening at 10 mg/kg, po BID for 7 days and measured every day for 8 days relative to control. It is filed as functional. The settings on record: C57BL/6, po, 168 h, time 7 day.

Sequence of Cytochrome P450 3A4 (P08684 whole entry): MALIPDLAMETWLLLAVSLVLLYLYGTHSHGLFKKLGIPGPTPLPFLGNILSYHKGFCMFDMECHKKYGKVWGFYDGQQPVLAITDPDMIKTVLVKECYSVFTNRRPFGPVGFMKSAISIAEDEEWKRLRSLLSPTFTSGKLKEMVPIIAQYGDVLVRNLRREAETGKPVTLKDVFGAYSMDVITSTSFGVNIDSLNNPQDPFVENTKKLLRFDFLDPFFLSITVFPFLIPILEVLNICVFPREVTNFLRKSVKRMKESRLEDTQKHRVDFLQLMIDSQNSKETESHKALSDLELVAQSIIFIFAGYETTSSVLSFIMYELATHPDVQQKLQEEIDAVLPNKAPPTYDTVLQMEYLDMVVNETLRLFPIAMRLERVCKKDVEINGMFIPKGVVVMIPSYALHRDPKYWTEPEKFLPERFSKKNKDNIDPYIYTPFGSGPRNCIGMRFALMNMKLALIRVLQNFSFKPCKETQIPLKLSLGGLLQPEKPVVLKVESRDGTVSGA

Take `CC(C)(O)C(=O)N[C@@H]1CC[C@@]2(S(=O)(=O)c3ccc(F)cc3)c3ccc(C(F)(C(F)(F)F)C(F)(F)F)cc3CC[C@@H]12`: the half-life in [1], in [15] and in series [19] was 2 h in each case. In the series with Mus musculus [2], the inhibition in vivo – broadly, the percentage by which the read-out fell short of the control – at 5 mg/kg stood at 13.7%. Also, the Activity worked out at 87.3% in the series on Mus musculus [3], 75.9% with Mus musculus [7], 97.9% in the series with Mus musculus [8] and 91.5% in the series on Mus musculus [9]. In addition, the concentration giving a half-maximal response (EC50) in [4] and in series [16] was > 5 µM each time. In addition, the inhibition in vivo at 15 mg/kg in the series with Mus musculus [5] was found to be 66.8%. Further, the AUC(0-t) – broadly, exposure summed from dosing to a finite time, without extrapolation to infinity – at 24 h is 17 µM·h in [6] and 59.8 µM·h in series [13]. In addition, the bioavailability (usually the share of a dose that reaches the circulation, judged against a reference dose that is usually intravenous) in series [10] amounted to 75%; in series [12] it was 65%; in series [18], 83%. Also, the IC50 (as a rule, the concentration that inhibits the measured activity by half) was 11 µM on Cytochrome P450 3A4 and 12 µM at Cytochrome P450 2C8. The clearance (as a rule, the volume of plasma or blood freed of the substance per unit of time) in series [11] turned out to be 4.2 mL/min/kg; in series [17] it was 3.7 mL/min/kg. For the same compound, in [14], the Vd amounted to 2.9 L/kg. In the series on Mus musculus [20], the inhibition in vivo at 10 mg/kg is 39.6%.

These data come from ChEMBL document CHEMBL4819034, “Tricyclic-Carbocyclic RORγt Inverse Agonists-Discovery of BMS-986313” (J Med Chem, 2021).
